Laboratory results as given in ChEMBL document CHEMBL4325889, “Natural products hybrids: 3,5,4'-Trimethoxystilbene-5,6,7-trimethoxyflavone chimeric analogs as potential cytotoxic agents against diverse human cancer cells” (Eur J Med Chem, 2019).

How the values were obtained:
Format in all cases: functional
COLO 205 = assay: Growth inhibition of human COLO205 cells at 10 uM after 48 hrs by SRB assay relative to control; details: COLO 205, 48 h, read-out: GI
Summary of the method: (§1)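 Screened at the National Cancer Institute by the standard NCI protocol using the sulforhodamine B assay, which measures cellular protein. Single dose of 10 µM. Result is percent growth inhibition; values above 100% mean cell number fell below the initial population. Values are the average of duplicates.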

UO-31 = assay: Growth inhibition of human UO31 cells at 10 uM after 48 hrs by SRB assay relative to control; details: UO-31, 48 h, read-out: GI
Summary of the method: (§2)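 NCI screen against its human cancer cell line panel by the standard NCI protocol, SRB protein stain. Single dose of 10 μM. Percent growth inhibition versus control; values above 100% mean the cell population fell below the starting number. Each value is the mean of duplicates.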

MOLT-4 = assay: Growth inhibition of human MOLT4 cells at 10 uM after 48 hrs by SRB assay relative to control; details: MOLT-4, 48 h, read-out: GI; summary of the method: as §1
786-0 = assay: Growth inhibition of human 786-0 cells at 10 uM after 48 hrs by SRB assay relative to control; details: 786-0, 48 h, read-out: GI; summary of the method: as §1
SNB-75 = assay: Growth inhibition of human SNB75 cells at 10 uM after 48 hrs by SRB assay relative to control; details: SNB-75, 48 h, read-out: GI; summary of the method: as §2
RPMI-8226 = assay: Growth inhibition of human RPMI8226 cells at 10 uM after 48 hrs by SRB assay relative to control; details: RPMI-8226, 48 h, read-out: GI; summary of the method: as §1
ACHN = assay: Growth inhibition of human ACHN cells at 10 uM after 48 hrs by SRB assay relative to control; details: read-out: GI; summary of the method: as §1
Hs-578T = assay: Growth inhibition of human Hs 578T cells at 10 uM after 48 hrs by SRB assay relative to control; details: read-out: GI; summary of the method: as §1
HT-29 = assay: Growth inhibition of human HT-29 cells at 10 uM after 48 hrs by SRB assay relative to control; details: HT-29, 48 h, read-out: GI; summary of the method: as §1
SR = assay: Growth inhibition of human SR cells at 10 uM after 48 hrs by SRB assay relative to control; details: read-out: GI; summary of the method: as §2
MCF7 = assay: Growth inhibition of human MCF7 cells at 10 uM after 48 hrs by SRB assay relative to control; details: MCF7, 48 h, read-out: GI; summary of the method: as §1
MDA-MB-468 = assay: Growth inhibition of human MDA-MB-468 cells at 10 uM after 48 hrs by SRB assay relative to control; details: MDA-MB-468, 48 h, read-out: GI; summary of the method: as §1
U-251 = assay: Growth inhibition of human U251 cells at 10 uM after 48 hrs by SRB assay relative to control; details: U-251, 48 h, read-out: GI; summary of the method: as §2
SN12C = assay: Growth inhibition of human SN12C cells at 10 uM after 48 hrs by SRB assay relative to control; details: read-out: GI; summary of the method: as §1
IGROV-1 = assay: Growth inhibition of human IGROV1 cells at 10 uM after 48 hrs by SRB assay relative to control; details: IGROV-1, 48 h, read-out: GI; summary of the method: as §1
NCI-H522 = assay: Growth inhibition of human NCI-H522 cells at 10 uM after 48 hrs by SRB assay relative to control; details: NCI-H522, 48 h, read-out: GI; summary of the method: as §1
SW-620 = assay: Growth inhibition of human SW620 cells at 10 uM after 48 hrs by SRB assay relative to control; details: SW-620, 48 h, read-out: GI; summary of the method: as §2
SK-MEL-2 = assay: Growth inhibition of human SK-MEL-2 cells at 10 uM after 48 hrs by SRB assay relative to control; details: SK-MEL-2, 48 h, read-out: GI; summary of the method: as §1
UACC-257 = assay: Growth inhibition of human UACC257 cells at 10 uM after 48 hrs by SRB assay relative to control; details: UACC-257, 48 h, read-out: GI; summary of the method: as §2
KM12 = assay: Growth inhibition of human KM12 cells at 10 uM after 48 hrs by SRB assay relative to control; details: KM12, 48 h, read-out: GI; summary of the method: as §1
HOP-92 = assay: Growth inhibition of human HOP92 cells at 10 uM after 48 hrs by SRB assay relative to control; details: HOP-92, 48 h, read-out: GI; summary of the method: as §1
LOX IMVI = assay: Growth inhibition of human LOXIMVI cells at 10 uM after 48 hrs by SRB assay relative to control; details: read-out: GI; summary of the method: as §1
NCI-H322M = assay: Growth inhibition of human NCI-H322M cells at 10 uM after 48 hrs by SRB assay relative to control; details: read-out: GI; summary of the method: as §1
A549 = assay: Growth inhibition of human A549 cells at 10 uM after 48 hrs by SRB assay relative to control; details: A549, 48 h, read-out: GI; summary of the method: as §1
NCI-H460 = assay: Growth inhibition of human NCI-H460 cells at 10 uM after 48 hrs by SRB assay relative to control; details: NCI-H460, 48 h, read-out: GI; summary of the method: as §1
SF-295 = assay: Growth inhibition of human SF295 cells at 10 uM after 48 hrs by SRB assay relative to control; details: SF-295, 48 h, read-out: GI; summary of the method: as §1
NCI-H23 = assay: Growth inhibition of human NCI-H23 cells at 10 uM after 48 hrs by SRB assay relative to control; details: NCI-H23, 48 h, read-out: GI; summary of the method: as §1
TK-10 = assay: Growth inhibition of human TK10 cells at 10 uM after 48 hrs by SRB assay relative to control; details: TK-10, 48 h, read-out: GI; summary of the method: as §2
SK-MEL-28 = assay: Growth inhibition of human SK-MEL-28 cells at 10 uM after 48 hrs by SRB assay relative to control; details: SK-MEL-28, 48 h, read-out: GI; summary of the method: as §1
OVCAR-4 = assay: Growth inhibition of human OVCAR4 cells at 10 uM after 48 hrs by SRB assay relative to control; details: OVCAR-4, 48 h, read-out: GI; summary of the method: as §1
Malme-3M = assay: Growth inhibition of human MALME-3M cells at 10 uM after 48 hrs by SRB assay relative to control; details: read-out: GI; summary of the method: as §1
HCT-15 = assay: Growth inhibition of human HCT15 cells at 10 uM after 48 hrs by SRB assay relative to control; details: HCT-15, 48 h, read-out: GI; summary of the method: as §1
CAKI-1 = assay: Growth inhibition of human Caki1 cells at 10 uM after 48 hrs by SRB assay relative to control; details: CAKI-1, 48 h, read-out: GI; summary of the method: as §1
HOP-62 = assay: Growth inhibition of human HOP62 cells at 10 uM after 48 hrs by SRB assay relative to control; details: HOP-62, 48 h, read-out: GI; summary of the method: as §1
CCRF-CEM = assay: Growth inhibition of human CCRF-CEM cells at 10 uM after 48 hrs by SRB assay relative to control; details: read-out: GI; summary of the method: as §1
SF-539 = assay: Growth inhibition of human SF539 cells at 10 uM after 48 hrs by SRB assay relative to control; details: SF-539, 48 h, read-out: GI; summary of the method: as §1

Compound: COc1cccc(NC(=O)c2cccc(-c3cc(=O)c4c(O)c(OC)c(OC)cc4o3)c2)c1
- inhibition of growth at 10 µM (COLO 205): 24.3%
- inhibition of growth at 10 µM (UO-31): 41.7%
- inhibition of growth at 10 µM (MOLT-4): 24.2%
- inhibition of growth at 10 µM (786-0): 14.2%
- inhibition of growth at 10 µM (SNB-75): 1.94%
- inhibition of growth at 10 µM (RPMI-8226): 53.6%
- inhibition of growth at 10 µM (ACHN): 33.8%
- inhibition of growth at 10 µM (Hs-578T): 45.5%
- inhibition of growth at 10 µM (HT-29): 15.6%
- inhibition of growth at 10 µM (SR): 47.7%
- inhibition of growth at 10 µM (MCF7): 13.2%
- inhibition of growth at 10 µM (MDA-MB-468): 46%
- inhibition of growth at 10 µM (U-251): 23.9%
- inhibition of growth at 10 µM (SN12C): 19%
- inhibition of growth at 10 µM (IGROV-1): 12%
- inhibition of growth at 10 µM (NCI-H522): 59.8%
- inhibition of growth at 10 µM (SW-620): 18.4%
- inhibition of growth at 10 µM (SK-MEL-2): 2.64%
- inhibition of growth at 10 µM (UACC-257): 8.74%
- inhibition of growth at 10 µM (KM12): 35.5%
- inhibition of growth at 10 µM (HOP-92): 33.6%
- inhibition of growth at 10 µM (LOX IMVI): 36.8%
- inhibition of growth at 10 µM (NCI-H322M): 12.9%
- inhibition of growth at 10 µM (A549): 26.6%
- inhibition of growth at 10 µM (NCI-H460): 31.4%
- inhibition of growth at 10 µM (SF-295): 17.6%
- inhibition of growth at 10 µM (NCI-H23): 25.4%
- inhibition of growth at 10 µM (TK-10): 6.27%
- inhibition of growth at 10 µM (SK-MEL-28): 14.2%
- inhibition of growth at 10 µM (OVCAR-4): 48%
- inhibition of growth at 10 µM (Malme-3M): 12.3%
- inhibition of growth at 10 µM (HCT-15): 25.7%
- inhibition of growth at 10 µM (CAKI-1): 32.4%
- inhibition of growth at 10 µM (HOP-62): 37.5%
- inhibition of growth at 10 µM (CCRF-CEM): 34.7%
- inhibition of growth at 10 µM (SF-539): 20.7%

Compound: COc1ccccc1NC(=O)c1cccc(-c2cc(=O)c3c(O)c(OC)c(OC)cc3o2)c1
- inhibition of growth at 10 µM (COLO 205): -7.01%
- inhibition of growth at 10 µM (UO-31): 30%
- inhibition of growth at 10 µM (MOLT-4): 27.9%
- inhibition of growth at 10 µM (786-0): 9.66%
- inhibition of growth at 10 µM (SNB-75): 13%
- inhibition of growth at 10 µM (RPMI-8226): 45.4%
- inhibition of growth at 10 µM (ACHN): 9.27%
- inhibition of growth at 10 µM (Hs-578T): 3.9%
- inhibition of growth at 10 µM (HT-29): 10.8%
- inhibition of growth at 10 µM (SR): 21.5%
- inhibition of growth at 10 µM (MCF7): 7.54%
- inhibition of growth at 10 µM (MDA-MB-468): 9.38%
- inhibition of growth at 10 µM (U-251): -0.16%
- inhibition of growth at 10 µM (SN12C): 5.99%
- inhibition of growth at 10 µM (IGROV-1): -5.97%
- inhibition of growth at 10 µM (NCI-H522): 26.6%
- inhibition of growth at 10 µM (SW-620): -0.74%
- inhibition of growth at 10 µM (SK-MEL-2): 14.1%
- inhibition of growth at 10 µM (UACC-257): 1.19%
- inhibition of growth at 10 µM (KM12): 0.81%
- inhibition of growth at 10 µM (HOP-92): 15.8%
- inhibition of growth at 10 µM (LOX IMVI): 16.7%
- inhibition of growth at 10 µM (NCI-H322M): 1.56%
- inhibition of growth at 10 µM (A549): 18.5%
- inhibition of growth at 10 µM (NCI-H460): -3.83%
- inhibition of growth at 10 µM (SF-295): 10.8%
- inhibition of growth at 10 µM (NCI-H23): 13.9%
- inhibition of growth at 10 µM (TK-10): 14.1%
- inhibition of growth at 10 µM (SK-MEL-28): 5.62%
- inhibition of growth at 10 µM (OVCAR-4): 3.74%
- inhibition of growth at 10 µM (Malme-3M): 5.55%
- inhibition of growth at 10 µM (HCT-15): 13%
- inhibition of growth at 10 µM (CAKI-1): 6.75%
- inhibition of growth at 10 µM (HOP-62): 0.21%
- inhibition of growth at 10 µM (CCRF-CEM): 39.8%
- inhibition of growth at 10 µM (SF-539): 6.01%
